Measurements published in ChEMBL document CHEMBL1122346, “Antihypertensive activity of 6-arylpyrido[2,3-d]pyrimidin-7-amine derivatives. 2. 7-Acyl amide analogues” (J Med Chem, 1983).
Values belong to the compound of their own block, whether it stands above or below them.

Assays:
[1] = tested on: Rattus norvegicus; assay: Antihypertensive activity in conscious spontaneously hypertensive rats 10 hr following 50 mg/kg p.o.; No significant reduction.; type: functional; conditions: route oral
[2] = tested on: Rattus norvegicus; assay: Antihypertensive activity in conscious spontaneously hypertensive rats 24 hr following 50 mg/kg p.o.; No significant reduction.; type: functional; conditions: route oral
[3] = tested on: Rattus norvegicus; assay: Antihypertensive activity in conscious spontaneously hypertensive rats 2 hr following 50 mg/kg p.o.; No significant reduction.; type: functional; conditions: route oral
[4] = tested on: Rattus norvegicus; assay: Antihypertensive activity rating in conscious SHR after 2 hr post dose at 10 mg/kg (po); 0=No significant reduction; type: functional
[5] = tested on: Rattus norvegicus; assay: Antihypertensive activity rating in conscious SHR after 10 hr post dose at 50 mg/kg (po); Range 20-30%; type: functional
[6] = tested on: Rattus norvegicus; assay: Antihypertensive activity rating in conscious SHR after 10 hr post dose at 10 mg/kg (po); 0=No significant reduction; type: functional
[7] = tested on: Rattus norvegicus; assay: Antihypertensive activity rating in conscious SHR after 2 hr post dose at 50 mg/kg (po); Range 20-30%; type: functional
[8] = tested on: Rattus norvegicus; assay: Antihypertensive activity rating in conscious SHR after 24 h post dose at 50 mg/kg (po); Range 20-30%; type: functional
[9] = organism: Rattus norvegicus; assay: Maximum percent decrease in blood pressure in SHR ( hour post dose in parentheses); type: functional
[10] = tested on: Rattus norvegicus; assay: Antihypertensive activity rating in conscious SHR after 24 h post dose at 10 mg/kg (po); Range 10-20%; type: functional
[11] = tested on: Rattus norvegicus; assay: Antihypertensive activity rating in conscious SHR after 24 hr post dose at 50 mg/kg (po); Range 10-20%; type: functional
[12] = tested on: Rattus norvegicus; assay: Antihypertensive activity in conscious spontaneously hypertensive rats 10 hr following 50 mg/kg p.o.; Range 10-20%.; type: functional; conditions: route oral
[13] = tested on: Rattus norvegicus; assay: Antihypertensive activity rating in conscious SHR after 24 h post dose at 10 mg/kg (po); 0=No significant reduction; type: functional
[14] = tested on: Rattus norvegicus; assay: Antihypertensive activity rating in conscious SHR after 2 hr post dose at 10 mg/kg (po); Range 10-20%; type: functional
[15] = tested on: Rattus norvegicus; assay: Antihypertensive activity rating in conscious SHR after 2 hr post dose at 50 mg/kg (po); Range 10-20%; type: functional
[16] = tested on: Rattus norvegicus; assay: Antihypertensive activity rating in conscious SHR after 10 hr post dose at 10 mg/kg (po); Range 10-20%; type: functional
[17] = tested on: Rattus norvegicus; assay: Antihypertensive activity rating in conscious SHR after 24-72 hr post dose at 10 mg/kg (po); Range 10-20%; type: functional
[18] = pKa value, measured in 67% of DMF; type: physicochemical; conditions: 67% DMF
Outline: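 Dissociation constants were found by potentiometric titration in 67% N,N-dimethylformamide/water.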

[19] = Half-life measured in 0.1 N HCl; Stable; type: ADME; conditions: buffer
Outline: (§1)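 Hydrolytic stability was tested at room temperature on solutions of ca. 0.001-0.002%. Media were 0.1 N HCl (pH ~1.5), 50% MeOH/pH 7 phosphate buffer (pH ~8.0), and 50% MeOH/0.05 N aqueous NaOH (pH ~12.2). Changes in the UV spectrum were followed over 2 weeks.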

[20] = Half-life measured in 1:1 ratio of MeOH and phosphate buffer at pH 7; Stable; type: ADME; outline: as §1
[21] = Half-life measured in 1:1 ratio of MeOH and 0.1 N NaOH; type: ADME; conditions: 1:1 MeOH / 0.1 N NaOH; outline: as §1

Structure (SMILES): CC(=O)Nc1nc2nc(C)nc(NC(C)=O)c2cc1-c1c(Cl)cccc1Cl
- Activity rating [1]: 0%
- Activity rating [2]: 0%
- Activity rating [3]: 0%

Structure (SMILES): COCC(=O)Nc1nc2nc(C)ncc2cc1-c1c(Cl)cccc1Cl
- Activity rating [4]: 0%
- Activity rating [5]: 20%
- Activity rating [6]: 0%
- Activity rating [7]: 20%
- Activity rating [8]: 20%
- Decrease [9]: 29%
- Activity rating [10]: 10%

Structure (SMILES): CC(=O)Nc1nc2nc(C)nc(C)c2cc1-c1ccccc1C
- Activity rating [1]: 0%
- Activity rating [2]: 0%
- Activity rating [3]: 0%

Structure (SMILES): CC(=O)Nc1nc2nc(C)nc(C)c2cc1-c1c(Cl)cccc1Cl
- Activity rating [7]: 20%
- Activity rating [1]: 0%
- Decrease [9]: 20%
- Activity rating [2]: 0%

Structure (SMILES): Cc1ncc2cc(-c3c(Cl)cccc3Cl)c(/N=C/N(C)C)nc2n1
- Activity rating [11]: 10%
- Activity rating [12]: 10%
- Decrease [9]: 17%
- Activity rating [3]: 0%

Structure (SMILES): Cc1ncc2cc(-c3c(Cl)cccc3Cl)c(NC(=O)c3ccccc3F)nc2n1
- Activity rating [4]: 0%
- Activity rating [6]: 0%
- Activity rating [13]: 0%

Structure (SMILES): CCNC(=O)Nc1nc2nc(C)ncc2cc1-c1c(Cl)cccc1Cl
- Activity rating [1]: 0%
- Activity rating [2]: 0%
- Activity rating [3]: 0%

Structure (SMILES): CC(=O)Nc1nc2nc(C)ncc2cc1-c1ccccc1C
- Activity rating [1]: 0%
- Activity rating [2]: 0%
- Activity rating [3]: 0%

Structure (SMILES): Cc1ncc2cc(-c3c(Cl)cccc3Cl)c(NC(=O)CNC(=O)OCc3ccccc3)nc2n1
- Activity rating [14]: 10%
- Activity rating [5]: 20%
- Activity rating [15]: 10%
- Activity rating [6]: 0%
- Activity rating [11]: 10%
- Decrease [9]: 29%
- Activity rating [13]: 0%

Structure (SMILES): CN/C(=N/c1nc2nc(C)ncc2cc1-c1c(Cl)cccc1Cl)SC
- Activity rating [1]: 0%
- Activity rating [2]: 0%
- Activity rating [3]: 0%

Structure (SMILES): Cc1ncc2cc(-c3c(Cl)cccc3Cl)c(NC(=O)C(Cl)Cl)nc2n1
- Activity rating [14]: 10%
- Activity rating [16]: 10%
- Decrease [9]: 16%
- Activity rating [13]: 0%

Structure (SMILES): Cc1ncc2cc(-c3c(Cl)cccc3Cl)c(NC(=O)c3ccccn3)nc2n1
- Activity rating [5]: 20%
- Activity rating [15]: 10%
- Activity rating [16]: 10%
- Activity rating [8]: 20%
- Decrease [9]: 29%
- Activity rating [17]: 10%

Structure (SMILES): CC(=O)Nc1nc2ncncc2cc1-c1c(Cl)cccc1Cl
- Activity rating [15]: 10%
- Activity rating [12]: 10%
- Decrease [9]: 16%
- Activity rating [2]: 0%

Structure (SMILES): CNC(=O)Nc1nc2nc(C)ncc2cc1-c1c(Cl)cccc1Cl
- Activity rating [7]: 20%
- Activity rating [12]: 10%
- Decrease [9]: 26%
- Activity rating [2]: 0%

Structure (SMILES): Cc1ncc2cc(-c3c(Cl)cccc3Cl)c(NC(N)=O)nc2n1
- Activity rating [1]: 0%
- Decrease [9]: 16%
- Activity rating [2]: 0%
- Activity rating [3]: 0%

Structure (SMILES): Cc1ncc2cc(-c3c(Cl)cccc3Cl)c(NC(=O)c3cccc(N(C)C)c3)nc2n1
- Activity rating [11]: 10%
- Activity rating [12]: 10%
- Decrease [9]: 15%
- Activity rating [3]: 0%

Structure (SMILES): CC(=O)Nc1nc2ncncc2cc1-c1ccccc1C
- Activity rating [1]: 0%
- Activity rating [2]: 0%
- Activity rating [3]: 0%

Structure (SMILES): Cc1ncc2cc(-c3c(Cl)cccc3Cl)c(NC(=O)CN(C)C)nc2n1
- Activity rating [14]: 10%
- Activity rating [16]: 10%
- Decrease [9]: 18%
- Activity rating [13]: 0%

Structure (SMILES): Cc1ncc2cc(-c3c(Cl)cccc3Cl)c(NC(=O)Cc3ccccc3)nc2n1
- Activity rating [15]: 10%
- Activity rating [11]: 10%
- Activity rating [12]: 10%
- Decrease [9]: 17%

Structure (SMILES): COc1ccc(CC(=O)Nc2nc3nc(C)ncc3cc2-c2c(Cl)cccc2Cl)cc1OC
- Activity rating [4]: 0%
- Activity rating [6]: 0%
- Activity rating [13]: 0%

Structure (SMILES): Cc1ncc2cc(-c3c(Cl)cccc3Cl)c(NC(=O)Nc3ccccc3)nc2n1
- Activity rating [1]: 0%
- Activity rating [2]: 0%
- Activity rating [3]: 0%

Structure (SMILES): Cc1ncc2cc(-c3c(Cl)cccc3Cl)c(NC(=O)Cc3c(Cl)cccc3Cl)nc2n1
- Activity rating [4]: 0%
- Activity rating [6]: 0%
- Activity rating [13]: 0%

Structure (SMILES): Cc1ncc2cc(-c3c(Cl)cccc3Cl)c(NC(=O)c3ccccc3C)nc2n1
- Activity rating [11]: 10%
- Activity rating [12]: 10%
- Decrease [9]: 23%
- Activity rating [3]: 0%

Structure (SMILES): C/N=C(\N)Nc1nc2nc(C)ncc2cc1-c1c(Cl)cccc1Cl
- Activity rating [7]: 20%
- Activity rating [12]: 10%
- Decrease [9]: 24%
- Activity rating [2]: 0%

- pKa [18]: 4.2
- T1/2 [19]: Stable
- T1/2 [20]: Stable
- half-life [21]: 1.6 h
Structure (SMILES): CC(=O)N(C)c1nc2nc(C)ncc2cc1-c1c(Cl)cccc1Cl
- Activity rating [1]: 0%
- Activity rating [2]: 0%
- Activity rating [3]: 0%

Structure (SMILES): Cc1ncc2cc(-c3c(Cl)cccc3Cl)c(NC(=O)C(C)(C)C)nc2n1
- Activity rating [4]: 0%
- Activity rating [6]: 0%
- Activity rating [13]: 0%

Structure (SMILES): Cc1ncc2cc(-c3c(Cl)cccc3Cl)c(NC(=O)c3ccncc3)nc2n1
- Activity rating [14]: 10%
- Activity rating [16]: 10%
- Decrease [9]: 18%
- Activity rating [10]: 10%

Structure (SMILES): C/N=C(\NC)Nc1nc2nc(C)ncc2cc1-c1c(Cl)cccc1Cl
- Activity rating [7]: 20%
- Activity rating [12]: 10%
- Decrease [9]: 24%
- Activity rating [2]: 0%

Structure (SMILES): Cc1ncc2cc(-c3c(Cl)cccc3Cl)c(NC(=O)C(C)C)nc2n1
- Activity rating [14]: 10%
- Activity rating [6]: 0%
- Decrease [9]: 15%
- Activity rating [13]: 0%

Structure (SMILES): CC(=O)Nc1nc2nc(C3CC3)ncc2cc1-c1c(Cl)cccc1Cl
- Activity rating [15]: 10%
- Activity rating [12]: 10%
- Decrease [9]: 24%
- Activity rating [2]: 0%

Structure (SMILES): COc1ccccc1C(=O)Nc1nc2nc(C)ncc2cc1-c1c(Cl)cccc1Cl
- Activity rating [4]: 0%
- Activity rating [6]: 0%
- Activity rating [13]: 0%

Structure (SMILES): Cc1ncc2cc(-c3c(Cl)cccc3Cl)c(NC(=O)c3ccccc3)nc2n1
- Activity rating [5]: 20%
- Activity rating [7]: 20%
- Activity rating [8]: 20%
- Decrease [9]: 30%

Structure (SMILES): C/C(=N\c1nc2nc(C)ncc2cc1-c1c(Cl)cccc1Cl)N(C)C
- Activity rating [15]: 10%
- Activity rating [11]: 10%
- Activity rating [1]: 0%
- Decrease [9]: 18%

Structure (SMILES): Cc1ncc2cc(-c3c(Cl)cccc3Cl)c(NS(C)(=O)=O)nc2n1
- Activity rating [4]: 0%
- Activity rating [15]: 10%
- Activity rating [6]: 0%
- Activity rating [12]: 10%
- Activity rating [8]: 20%
- Decrease [9]: 22%
- Activity rating [13]: 0%

Structure (SMILES): COc1ccc(C(=O)Nc2nc3nc(C)ncc3cc2-c2c(Cl)cccc2Cl)cc1OC
- Activity rating [14]: 10%
- Activity rating [16]: 10%
- Decrease [9]: 16%
- Activity rating [13]: 0%

Structure (SMILES): CCSCC(=O)Nc1nc2nc(C)ncc2cc1-c1c(Cl)cccc1Cl
- Activity rating [14]: 10%
- Activity rating [6]: 0%
- Decrease [9]: 19%
- Activity rating [13]: 0%

Structure (SMILES): Cc1ncc2cc(-c3c(Cl)cccc3Cl)c(NC(=O)C3CC3)nc2n1
- Activity rating [1]: 0%
- Activity rating [2]: 0%
- Activity rating [3]: 0%

Structure (SMILES): C/N=C(\S)Nc1nc2nc(C)ncc2cc1-c1c(Cl)cccc1Cl
- Activity rating [12]: 10%
- Decrease [9]: 12%
- Activity rating [2]: 0%
- Activity rating [3]: 0%

Structure (SMILES): C=CCNC(=O)Nc1nc2nc(C)ncc2cc1-c1c(Cl)cccc1Cl
- Activity rating [12]: 10%
- Decrease [9]: 13%
- Activity rating [2]: 0%
- Activity rating [3]: 0%

Structure (SMILES): Cc1ncc2cc(-c3c(Cl)cccc3Cl)c(NC(=O)OC(C)C)nc2n1
- Activity rating [4]: 0%
- Activity rating [16]: 10%
- Decrease [9]: 15%
- Activity rating [13]: 0%

Structure (SMILES): Cc1ncc2cc(-c3c(Cl)cccc3Cl)c(NC(=O)N(C)C)nc2n1
- Activity rating [15]: 10%
- Activity rating [12]: 10%
- Activity rating [8]: 20%
- Decrease [9]: 26%

Structure (SMILES): Cc1ncc2cc(-c3c(Cl)cccc3Cl)c(=O)n(C)c2n1
- Activity rating [1]: 0%
- Activity rating [2]: 0%
- Activity rating [3]: 0%
